# Data: ChEMBL document CHEMBL1145888, “Prazosin-related compounds. Effect of transforming the piperazinylquinazoline moiety into an aminomethyltetrahydroacridine system on the affinity for alpha1-adrenoreceptors” (J Med Chem, 2003)
# Key:
# [1] = target: T1, Alpha-1A adrenergic receptor (Homo sapiens, UniProt P35348); assay: Binding affinity measured in CHO cells expressing human cloned Alpha-1A adrenergic receptor expressed as pKi; format: cell-based
# T1 sequence (P35348 whole entry): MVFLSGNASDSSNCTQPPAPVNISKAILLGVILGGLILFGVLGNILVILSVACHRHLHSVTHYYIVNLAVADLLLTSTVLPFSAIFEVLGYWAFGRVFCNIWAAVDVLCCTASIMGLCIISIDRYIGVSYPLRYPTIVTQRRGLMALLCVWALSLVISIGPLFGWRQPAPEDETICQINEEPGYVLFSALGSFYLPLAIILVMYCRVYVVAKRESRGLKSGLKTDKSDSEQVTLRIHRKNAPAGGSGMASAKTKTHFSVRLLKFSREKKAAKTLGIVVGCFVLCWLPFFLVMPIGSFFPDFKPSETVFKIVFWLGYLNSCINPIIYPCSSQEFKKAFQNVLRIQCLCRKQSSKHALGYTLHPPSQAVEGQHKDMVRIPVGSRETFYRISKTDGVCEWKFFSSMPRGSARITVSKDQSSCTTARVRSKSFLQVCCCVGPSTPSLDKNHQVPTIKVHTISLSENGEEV
# [2] = target: T2, Alpha-1A adrenergic receptor (Rattus norvegicus) (UniProt P43140); conditions: Vas deferens
# T2 sequence (whole entry): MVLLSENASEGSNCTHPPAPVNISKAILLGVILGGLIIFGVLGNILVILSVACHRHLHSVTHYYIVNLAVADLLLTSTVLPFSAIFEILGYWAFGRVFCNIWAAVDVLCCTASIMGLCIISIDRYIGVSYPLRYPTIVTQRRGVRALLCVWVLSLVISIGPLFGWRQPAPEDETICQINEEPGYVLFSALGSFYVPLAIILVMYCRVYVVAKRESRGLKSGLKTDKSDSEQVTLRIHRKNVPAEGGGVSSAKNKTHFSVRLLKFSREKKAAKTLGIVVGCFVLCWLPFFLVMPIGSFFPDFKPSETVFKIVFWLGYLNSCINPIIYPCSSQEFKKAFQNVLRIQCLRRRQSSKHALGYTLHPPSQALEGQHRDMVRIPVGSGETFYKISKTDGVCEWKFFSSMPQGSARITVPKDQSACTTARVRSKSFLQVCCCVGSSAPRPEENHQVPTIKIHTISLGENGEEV
# [3] = target: T3, Alpha-1D adrenergic receptor (Homo sapiens, UniProt P25100); assay: Binding affinity measured in CHO cells expressing human cloned Alpha-1D adrenergic receptor expressed as pKi; format: cell-based
# T3 sequence (P25100 whole entry): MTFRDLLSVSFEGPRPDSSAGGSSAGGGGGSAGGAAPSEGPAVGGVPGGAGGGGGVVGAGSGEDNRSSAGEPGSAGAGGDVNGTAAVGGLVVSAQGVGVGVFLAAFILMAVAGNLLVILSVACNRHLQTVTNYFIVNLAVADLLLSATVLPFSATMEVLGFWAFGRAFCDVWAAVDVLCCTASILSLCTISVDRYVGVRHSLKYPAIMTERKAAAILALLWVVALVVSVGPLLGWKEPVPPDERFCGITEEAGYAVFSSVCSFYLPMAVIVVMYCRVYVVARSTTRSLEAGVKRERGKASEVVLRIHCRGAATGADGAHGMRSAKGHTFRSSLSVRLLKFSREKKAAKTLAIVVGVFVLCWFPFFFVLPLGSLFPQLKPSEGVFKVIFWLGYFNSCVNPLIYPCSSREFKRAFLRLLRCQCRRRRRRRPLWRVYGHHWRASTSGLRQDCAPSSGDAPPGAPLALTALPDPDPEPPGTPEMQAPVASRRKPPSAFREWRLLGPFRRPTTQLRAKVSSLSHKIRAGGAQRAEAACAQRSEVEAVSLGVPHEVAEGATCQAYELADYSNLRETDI
# [4] = target: T4, Alpha-1B adrenergic receptor (Homo sapiens, UniProt P35368); assay: Binding affinity measured in CHO cells expressing human cloned Alpha-1B adrenergic receptor expressed as pKi; format: cell-based
# T4 sequence (P35368 whole entry): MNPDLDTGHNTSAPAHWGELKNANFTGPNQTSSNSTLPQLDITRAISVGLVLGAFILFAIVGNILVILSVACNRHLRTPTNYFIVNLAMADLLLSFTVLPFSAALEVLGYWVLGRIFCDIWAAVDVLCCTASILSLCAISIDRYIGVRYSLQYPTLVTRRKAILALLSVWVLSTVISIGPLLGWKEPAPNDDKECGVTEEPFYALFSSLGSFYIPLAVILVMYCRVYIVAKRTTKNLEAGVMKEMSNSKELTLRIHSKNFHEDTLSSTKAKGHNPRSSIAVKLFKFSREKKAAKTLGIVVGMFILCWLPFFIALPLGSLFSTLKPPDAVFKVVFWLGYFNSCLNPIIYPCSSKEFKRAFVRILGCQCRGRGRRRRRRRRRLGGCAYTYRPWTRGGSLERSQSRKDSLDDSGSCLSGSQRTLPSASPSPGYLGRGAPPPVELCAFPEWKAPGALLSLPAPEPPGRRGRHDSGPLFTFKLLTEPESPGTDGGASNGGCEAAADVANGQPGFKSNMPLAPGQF
# [5] = target: T5, Alpha-1B adrenergic receptor (Rattus norvegicus) (UniProt P15823); assay: Affinity was evaluated against Alpha-1B adrenergic receptor in isolated rat spleen expressed as pKB; format: tissue-based
# T5 sequence (whole entry): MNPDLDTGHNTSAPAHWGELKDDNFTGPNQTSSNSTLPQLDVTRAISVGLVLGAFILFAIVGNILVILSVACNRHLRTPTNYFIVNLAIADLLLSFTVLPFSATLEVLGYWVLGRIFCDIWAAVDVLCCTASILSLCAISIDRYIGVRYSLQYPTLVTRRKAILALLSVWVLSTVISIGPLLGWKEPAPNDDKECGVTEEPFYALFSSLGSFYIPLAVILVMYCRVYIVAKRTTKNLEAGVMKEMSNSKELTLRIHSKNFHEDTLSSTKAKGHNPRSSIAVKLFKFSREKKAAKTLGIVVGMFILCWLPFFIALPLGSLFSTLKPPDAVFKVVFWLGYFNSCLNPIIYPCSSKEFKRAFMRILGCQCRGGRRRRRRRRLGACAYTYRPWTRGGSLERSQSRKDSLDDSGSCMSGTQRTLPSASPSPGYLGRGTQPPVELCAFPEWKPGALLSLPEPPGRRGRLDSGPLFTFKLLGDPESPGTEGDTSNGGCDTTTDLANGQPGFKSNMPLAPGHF
# Outline: (§1)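 Isolated rat tissue; isometric contractions recorded via force transducer, with parallel tissues receiving no antagonist to check for sensitivity drift. A control agonist cumulative concentration-response curve was run, then antagonist equilibrated 30 min before a repeat curve. Responses were taken as % of the control maximum. pKB (±SE) was calculated by van Rossum at one concentration (0.1-10 µM range), each tested 4-5 times.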
# [6] = target: T6, Alpha-1D adrenergic receptor (Rattus norvegicus) (UniProt P23944); conditions: Aorta
# T6 sequence (whole entry): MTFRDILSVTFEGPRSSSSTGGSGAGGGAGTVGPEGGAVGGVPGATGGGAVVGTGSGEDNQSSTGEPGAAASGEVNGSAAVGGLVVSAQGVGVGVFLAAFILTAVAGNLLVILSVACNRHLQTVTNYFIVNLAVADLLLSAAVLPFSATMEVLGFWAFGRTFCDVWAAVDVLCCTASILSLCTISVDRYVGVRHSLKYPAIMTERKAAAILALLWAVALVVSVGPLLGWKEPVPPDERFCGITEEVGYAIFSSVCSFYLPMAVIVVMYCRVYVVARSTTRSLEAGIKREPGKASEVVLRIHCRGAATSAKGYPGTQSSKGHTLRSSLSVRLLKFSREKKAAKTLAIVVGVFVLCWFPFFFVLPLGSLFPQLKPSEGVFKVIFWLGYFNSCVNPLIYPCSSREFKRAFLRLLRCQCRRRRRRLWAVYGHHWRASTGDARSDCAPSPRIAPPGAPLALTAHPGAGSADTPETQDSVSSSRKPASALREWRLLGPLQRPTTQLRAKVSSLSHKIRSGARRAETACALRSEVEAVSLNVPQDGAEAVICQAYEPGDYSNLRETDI
# [7] = target: T6, Alpha-1D adrenergic receptor (Rattus norvegicus); assay: Affinity was evaluated against Alpha-1D adrenergic receptor in isolated rat aorta expressed as pKB; format: tissue-based; outline: as §1
# [8] = target: T5, Alpha-1B adrenergic receptor (Rattus norvegicus); assay: Affinity was evaluated against Alpha-1B adrenoceptor in isolated rat spleen expressed as pKB; format: tissue-based; outline: as §1
SMILES,Ki [1],pKB [2],Ki [3],Ki [4],pKB [5],pKB [6],pKB [7],pKB [8]
COc1cc2nc3c(c(N)c2cc1OC)CCC(CNC(=O)c1ccco1)C3 (configuration not stated),95.5 nM,6.52,15.8 nM,12.3 nM,7.3,7.47,–,–
COc1cc2nc3c(c(O)c2cc1OC)CCC(CNCCOc1c(OC)cccc1OC)C3 (configuration not stated),1700 nM,6.24,389 nM,219 nM,–,–,5.92,7.05
COc1cc2nc3c(c(N)c2cc1OC)CCC(CNC(=O)c1cccc(C(F)(F)F)c1)C3 (configuration not stated),31.6 nM,7.16,25.1 nM,12.6 nM,–,–,7.58,7.36
COc1cc2nc3c(c(N)c2cc1OC)CCC(CNC(=O)c1ccc(C(F)(F)F)cc1)C3 (configuration not stated),85.1 nM,6.08,19.1 nM,8.91 nM,–,–,6.67,7.2
COc1cc2nc3c(c(O)c2cc1OC)CCC(CNC(=O)c1ccco1)C3 (configuration not stated),2570 nM,5.76,1150 nM,295 nM,–,6.41,–,6.95
COc1cc2nc3c(c(N)c2cc1OC)CCC(CNCCOc1c(OC)cccc1OC)C3 (configuration not stated),977 nM,5.7,200 nM,39.8 nM,–,6.39,–,7.2
COc1cc2nc3c(c(N)c2cc1OC)CCC(CNC(=O)c1ccccc1C(F)(F)F)C3 (configuration not stated),288 nM,6.47,24.5 nM,7.41 nM,–,–,6.85,7.33
COc1cccc(OC)c1OCCNCC1COc2ccccc2O1 (configuration not stated),–,9.48,–,–,–,8.85,–,8.2
COc1cc2nc3c(c(N)c2cc1OC)CC(CNC(=O)c1ccco1)C3 (configuration not stated),158 nM,6.26,200 nM,79.4 nM,–,–,6.11,6.82
COc1cc2nc3c(c(N)c2cc1OC)CCC(CNC(=O)c1ccccc1)C3 (configuration not stated),–,6.67,–,–,–,–,6.63,7.19
COc1cc2nc3c(c(N)c2cc1OC)CCCC(CNC(=O)c1ccco1)C3 (configuration not stated),–,6.34,–,–,–,6.94,–,6.92
